# Assay outcomes (PubChem)
# hERG rescue: compounds protecting human hERG from proarrhythmic drug block | Q12809 | CHO-hERG, FluxOR thallium flux, dofetilide IC70 present | activation (rescue from dofetilide block), less the hit threshold, % at 10 µM | 0.51% of 310,000 active | AID 1511;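 active means activation above the mean of controls blocked by dofetilide plus 5 SD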;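 further: thallium influx through hERG after potassium depolarization seen as dye fluorescence rise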
# KCNQ1 block: inhibitors of human KCNQ1 potassium channel. P51787. CHO-K1 KCNQ1, FluxOR thallium flux fluorescence; active compounds read high. B-score at 10 µM. 1.3% of 310,000 active. AID 2642;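 active means compounds whose thallium flux B-score, printed positive for inhibition, exceeds three library SD while starting fluorescence stays within three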;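 further: channel opened by potassium depolarization with thallium stimulus after 20 min compound exposure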
# KCNQ1 pot: human KCNQ1 channel potentiation or activation; CHO-K1 KCNQ1, thallium flux FluxOR fluorescence; active compounds read high; B-score at 10 µM; 0.35% of 310,000 active;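 active means fluorescence ratio B-score, a plate-corrected score, at least three library SD, with initial intensity B-score within 5 SD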
#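 Assay system: CHO-K1 cells stably expressing KCNQ1; Medium: assay buffer with matched DMSO; Also added: K+/Tl+ depolarizing stimulus; Dosing: single dose; Timing: dye 90 min, compound 20 min, room temperature; Measured by: kinetic FluxOR thallium fluorescence, 10-s 1-Hz baseline, 110-s post-stimulus read; Read-out: peak-minus-minimum fluorescence over initial fluorescence, negative-control normalized, B-scored.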
# KCNK3 inh: human KCNK3 channel inhibition, primary screen; CHO-KCNK3 thallium flux, FluxOR fluorescence; active compounds read low; O14649; AID 602410; 0.84% of 340,000 active; B-score at 10 µM;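 active means B-score under library mean minus 4 SD, starting fluorescence ratio at most library mean plus 5 SD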;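 further: more negative B-score means stronger inhibition of thallium flux through KCNK3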
# Target sequence (O14649 whole entry, looked up): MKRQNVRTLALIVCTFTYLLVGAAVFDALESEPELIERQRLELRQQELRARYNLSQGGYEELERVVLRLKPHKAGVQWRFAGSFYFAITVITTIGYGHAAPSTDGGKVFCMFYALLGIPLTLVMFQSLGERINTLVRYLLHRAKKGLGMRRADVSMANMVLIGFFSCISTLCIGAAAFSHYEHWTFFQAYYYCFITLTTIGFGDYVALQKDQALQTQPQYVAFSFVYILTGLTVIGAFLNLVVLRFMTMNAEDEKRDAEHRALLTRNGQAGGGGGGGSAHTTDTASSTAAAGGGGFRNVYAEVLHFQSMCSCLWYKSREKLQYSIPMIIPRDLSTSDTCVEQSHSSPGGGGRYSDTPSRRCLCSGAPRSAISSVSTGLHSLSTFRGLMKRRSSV
# Kir21 inh: blocks the mouse Kir2.1 inward-rectifier potassium channel; P35561; HEK293-Kir2.1, FluxOR thallium flux fluorescence; active compounds read low; B-score at 10 µM; 0.85% of 310,000 active; AID 1672;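 active means fluorescence ratio B-score at or below minus 3 SD of library scores, with starting-brightness B-score within 2 SD, cut at about -4.2 in these data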;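 further: channel flux triggered by added potassium and thallium sulfate stimulus; B-score of peak minus minimum fluorescence over baseline after thallium stimulus; more negative B-score means stronger Kir2.1 block with less thallium influx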
# KCNK9 inh: human KCNK9 channel inhibition; 1.2% of 310,000 active; B-score at 10 µM; HEK293 KCNK9, FluxOR thallium flux fluorescence; active compounds read low;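 active means ratio B-score over 3 SD below the library mean, with starting fluorescence within 5 SD of its mean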;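 further: negative B-score means less thallium flux so channel inhibition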
# KCNK9 block conf: human KCNK9 inhibitor confirmation; shares compounds with KCNK9 inh; HEK293 KCNK9 cells, FluxOR thallium flux fluorescence; inhibition, % at 10 µM; 43% of 4,900 active; AID 492992;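 active means thallium signal inhibited by more than 5 SD of the compound-free buffer control wells, on both duplicate plates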;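 further: 0% = assay buffer control wells without compound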
# Kir21 sel: mouse Kir2.1 off-target activity of KCNK9 modulators. shares compounds with KCNK9 inh. Kir2.1 cells, FluxOR thallium flux fluorescence. inhibition, % at 10 µM. 4% of 4,900 active. AID 492993;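 active means thallium signal drop more than 5 SD beyond the mean of the no-compound control wells, seen in both duplicate plates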;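 further: signal is fluorescence rise after thallium addition divided by baseline fluorescence; plate controls were assay buffer only for no effect and full block by chlorpromazine control for full effect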
# HEK293 Tl ctr: non-induced cell nonspecific activity of KCNK9 modulators; non-induced KCNK9-HEK293, FluxOR thallium flux; shares compounds with KCNK9 inh; 40% of 4,900 active; inhibition, % at 10 µM;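 active means thallium signal drop beyond 5 SD of the untreated control mean, on both duplicate plates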;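 further: plate controls were buffer only IC0 wells for no effect and SID17386958 at its maximal inhibitory level for full effect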
# Active calls of the source: *; i = inactive; / = no result given. Sampled rows, rich in hits. Any-hit rate of the full collection: about 3.7%.
SMILES,hERG rescue,KCNQ1 block,KCNQ1 pot,KCNK3 inh,Kir21 inh,KCNK9 inh,KCNK9 block conf,Kir21 sel,HEK293 Tl ctr
CCCCCCCCC/C(=N\O)c1ccccn1,-7,7*,i,i,-2.2,-15*,41%*,i,50%*
Cn1c(CNc2nc3ccccc3n2C)nc2ccccc21,-14,i,i,i,-0.33,i,/,/,/
Cc1ccc(-c2ccc(SCC(=O)N3CCc4ccccc43)nn2)cc1,-7,i,i,/,0.01,i,/,/,/
Cc1ccc(CN2CCCN(Cc3c(C)cc(C)cc3C)S2(=O)=O)cc1,-4,i,i,i,1.2,i,i,i,i
O=C(CSc1nc(CCC2CCCC2)nc2ccccc12)NCc1ccc2c(c1)OCO2,-8,i,i,i,-0.46,-13*,47%*,i,i
Cc1cccc(NC(=S)N/N=C(\c2ccccc2)C(C)C)c1,-3,i,i,i,-0.32,i,i,i,i
Cc1nn(-c2cccc(Cl)c2)c(Cl)c1/C=N/NC(=O)c1cccs1,-6,i,i,i,-1.6,-11*,60%*,i,31%*
Cc1cc(=O)n2nc(N3CCCC(C(=O)NC4CCC(C)CC4)C3)sc2n1 (configuration not stated),-8,i,i,i,0.1,i,/,/,/
O=C(NNC(=S)Nc1ccc(Cl)cc1Cl)c1ccc(N2CCOCC2)c([N+](=O)[O-])c1,-10,6*,i,i,0,i,i,i,i
CC(=O)c1ccc(NC(=O)C(Cc2ccccc2)n2cccc2)cc1 (configuration not stated),-9,i,i,i,0.13,i,/,/,/
CCCCN(C)C(=O)c1cccc(OC2CCN(CC(C)(C)C)CC2)c1,-4,i,i,i,0.01,-12*,i,i,i
COc1ccc(OC)c(CCNC(=O)c2ccc3c(c2)N(Cc2ccc(F)cc2)CCS3)c1,-11,7*,i,-10*,0.59,-11*,69%*,i,32%*
Cc1nnc(SCc2ccc(Cl)cc2)nc1/C=C/N(C)C,-12,i,i,i,-0.46,i,i,i,i
COc1ccc(S(=O)(=O)NNC(=O)C(=O)NNc2ccccn2)cc1,-7,i,i,i,-0.19,i,/,/,/
COc1ccc(CCCc2nnc(SCC(=O)Nc3cc(C)ccc3C)o2)cc1,1,i,i,i,-2.8,i,i,i,i
O=C(O)c1ccccc1NS(=O)(=O)c1cccc(C(F)(F)F)c1,-8,i,i,i,0.15,i,/,/,/
COc1ccc(CNC(=O)c2ccc3c(c2)N(C)CCS3)cc1,-11,i,i,i,-0.8,i,/,/,/
COc1cccc(OC)c1C(=O)Nc1cccc(NC(=O)c2cccs2)c1,-10,i,i,i,0.04,-11*,50%*,i,28%*
CC1CN=C2C(C(=O)Nc3ccccc3)=C(O)CC(c3ccccc3)N21 (configuration not stated),-1,i,i,i,0.14,i,/,/,/
CCOC(=O)c1c(C)[nH]c(N=Nc2ccccc2C)c1C,-7,i,i,i,1.1,-9.4*,52%*,i,i
Cc1ccc(-c2nnc(N3CCCCC3)c3ccccc23)cc1,-12,i,i,i,0.41,i,/,/,/
O=C(c1cc(-c2ccc(Cl)cc2)n(-c2ccc(Cl)c(Cl)c2)n1)N1CCOCC1,-6,i,i,i,0.76,i,/,/,/
COc1ccccc1C1=NC(c2ccc(F)cc2)N=C1C (configuration not stated),-10,i,i,i,1.1,i,i,i,i
N#Cc1ccccc1CSc1nc(N2CCCCC2)nc(N2CCCCC2)n1,-11,i,i,i,-0.87,i,i,i,i
O=C(CSc1nnc(-c2ccc(Cl)cc2)n1Cc1ccco1)Nc1ccc2c(c1)OCCO2,-16,i,i,i,1.6,i,/,/,/
SMILES,hERG rescue,KCNQ1 block,KCNQ1 pot,KCNK3 inh,Kir21 inh,KCNK9 inh,KCNK9 block conf,Kir21 sel,HEK293 Tl ctr
Cc1cc(-c2ccccc2)nc2cc(C(=O)OC(C)C)nn12,-8,i,i,i,1.2,i,/,/,/
CCN(CC(=O)Nc1ccc2c(c1)OCCO2)C(=O)c1ccc(Cl)cc1Cl,-21,i,i,i,1,i,/,/,/
C#Cc1ccc([C@@H]2C=C(C(=O)NC3CC3)O[C@H](OCCCCO)C2)cc1,-8,i,i,i,-2.5,i,/,/,/
COC(=O)c1cc(C)sc1NC(=O)CN1CCN(C(=O)c2ccco2)CC1,-3,i,i,i,-1.1,i,/,/,/
CCCC(Oc1ccc(Br)cc1)c1nc2c3cc(OC)c(OC)cc3nc(=S)n2[nH]1 (configuration not stated),-14,i,i,i,0.67,i,i,i,i
C/C(=N\NC(=O)c1c(Cl)cnn1C)c1ccc(NC(=O)c2ccc(Br)o2)cc1,-8,i,i,i,-0.59,i,/,/,/
CCn1c2ccccc2c2cc(CN3CCN(C(=O)c4ccco4)CC3)ccc21,-21,i,i,i,-0.71,i,/,/,/
O=C(COC(=O)/C(=C/c1cccs1)c1cccs1)NC(c1ccccc1)c1ccccc1,-10,i,i,i,-1.1,-9.1*,46%*,i,i
Cc1ccccc1NC(=O)c1cc(-c2ccco2)nc2ccccc12,/,/,/,i,/,/,/,/,/
N#C/C(=C\c1cn(CC(=O)N2CCCCC2)c2ccccc12)C(=O)NCc1ccc2c(c1)OCO2,-8,i,i,i,0.43,i,/,/,/
CN1CCN(C(=S)NC(=O)c2cccc([N+](=O)[O-])c2)CC1,-4,i,i,i,-0.69,i,/,/,/
O=C1c2ccccc2C(O)(c2ccccc2)N1C1CC1 (configuration not stated),-9,i,i,i,-0.33,i,/,/,/
